Source: PubChem
A selection: hits, their analogues and other compounds. The true share with any hit is near 1.8%.
HCV core dimer = blocks dimerization of HCV core protein; TR-FRET GST/Flag-core106 dimerization, 1536-well; inhibition, % at 5 µM; 300,000 compounds, 0.33% hits; AID 1899;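 active = inhibition above the mean of all tested compounds plus 3 SD, set per screening campaign, cut at about 45% in these data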
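Material: Tagged HCV core106 pair (GST and Flag) | Amount: GST-core106 13.5 nM, Flag-core106 17 nM | Medium: KF-containing HEPES buffer, pH 7.45, DTT, CHAPS, BSA | Reagent: Eu donor and XL665 acceptor anti-tag antibodies | Schedule: 4 h at 22.5 °C | Technique: Time-resolved FRET, ex 340 nm, em 617 and 671 nm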
eIF4E-4G inh = blocks eIF4E binding to eIF4G; AID 782; 220,000 compounds, 0.37% hits; TR-FRET eIF4E-eIF4GI(517-606) binding, 2 h; inhibition, % at 21.7 µM; P63073+Q04637;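 active = inhibition above about 30%, limit read from the data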
eIF4H FP inh = inhibitors of RNA binding by human eIF4H; Q15056; eIF4H fluorescence polarization binding assay; inhibition, % at 35 µM; 290,000 compounds, 0.94% hits;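 note: calls also rest on retests at 20 µM and on dose response follow-up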
PABP1 MLLE inh = blocks PAM2 peptide binding to the PABP1 MLLE domain; inhibition, % at 20 µM; 360,000 compounds, 0.36% hits; AID 588489; GST-MLLE / FITC-PAM2 fluorescence polarization; P11940; in the data active = inhibition above about 35%, passing the limit was not always enough
UBC9 SUMO inh = blocks human SUMOylation mediated by UBC9. 290,000 compounds, 0.36% hits. AID 2006. HTRF SUMOylation assay, SAE1/SAE2 + UBC9, in vitro. P63279. inhibition, % at 35 µM; in the data active = inhibition above about 50%, passing the limit was not always enough; inconclusive = no clear call, values can overlap the other calls
Target sequence (P63279 whole entry, looked up): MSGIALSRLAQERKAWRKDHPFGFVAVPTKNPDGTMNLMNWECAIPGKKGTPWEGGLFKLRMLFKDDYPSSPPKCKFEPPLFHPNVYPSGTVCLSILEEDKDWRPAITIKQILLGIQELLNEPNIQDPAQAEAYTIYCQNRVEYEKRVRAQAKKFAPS
PABP polyA inh = PABP-poly(A) binding inhibition; PABP-poly(A) RNA binding, fluorescence polarization; calls only at 35 µM; 290,000 compounds, 1% hits; AID 2014;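 note: calls also rest on retests at 20 µM and on dose response follow-up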
Of the large screens only hits and unclear results are named; the others gave an inactive call; [ ] = dose if it differs, or a comment. Unless noted, the rule behind the calls is not given here.

O=C1CCCC2=C1C(c1ccc(O)c(O)c1)Nc1ccc3ncccc3c12 (stereo not drawn)	eIF4H FP inh 74, PABP polyA inh active
CCOC(=O)c1cc(C)sc1/N=C/C1C(=O)CCCC1=O	none
N#Cc1c(N)nc2c(c1-c1ccccc1)CCCC2	none
COc1ccc(/C=C2/C(=O)N(c3ccccc3)N=C2C)cc1	none (no result: eIF4E-4G inh, eIF4H FP inh, UBC9 SUMO inh, PABP polyA inh)
C/C=C/C=C\C(=O)Nc1cccc(C2=NOC3(C2)C[C@@H](C(N)=O)N(C(=O)/C(C)=C/C)C3)c1 (stereo partly drawn)	HCV core dimer 52
COC(=O)c1cc(NC(=O)Cc2cccs2)cc(C(=O)OC)c1	HCV core dimer 49 (no result: eIF4E-4G inh)
COc1ccc(C)cc1S(=O)(=O)N1c2ccc(C)cc2C2CN(C)CCC21 (stereo not drawn)	none (no result: HCV core dimer, eIF4E-4G inh, eIF4H FP inh, UBC9 SUMO inh, PABP polyA inh)
CCc1ccc(/C=C2\Oc3c(ccc(O)c3CN3CCN(CCO)CC3)C2=O)cc1	eIF4E-4G inh 72, eIF4H FP inh inconclusive, PABP polyA inh inconclusive
COc1cccc(C(=O)NC2=NCCS2)c1OC	PABP1 MLLE inh 40
Fc1ccc(C2CCCN2Cc2nc(Cc3ccccc3)no2)cc1 (stereo not drawn)	eIF4E-4G inh 60
O=Cc1c(N2CCN(CCO)CC2)nc2ccccn2c1=O	eIF4H FP inh inconclusive, PABP1 MLLE inh 47, PABP polyA inh inconclusive (no result: eIF4E-4G inh)
O=C1NCCN(Cc2ccc(Cl)c(F)c2)C1CC(=O)N1CCc2ccccc2C1 (stereo not drawn)	eIF4H FP inh 53.8
CCC(=O)OCCNc1cc(SCCC(=O)OC)c2nonc2c1[N+](=O)[O-]	UBC9 SUMO inh 63
O=C(Cc1ccc(Cl)cc1)OCc1nnc(-c2ccccc2)o1	eIF4E-4G inh 88
Cc1ccc(OCC(=O)Nc2nnc(S(=O)(=O)N3CCC(C)CC3)s2)cc1	eIF4H FP inh 63 (no result: eIF4E-4G inh)
N#C/C(=C(/O)c1ccc(-c2cccc([N+](=O)[O-])c2)o1)c1nc2ccccc2s1	eIF4H FP inh 69.1, PABP polyA inh active (no result: HCV core dimer)
Cc1ccc(S(=O)(=O)/N=C2/NC(=O)/C(=C\c3ccco3)S2)cc1	eIF4H FP inh 66, PABP polyA inh active
Cc1cccc(NC(=O)CN2C(=O)S/C(=C\c3ccc(-c4cccc(C(=O)O)c4C)o3)C2=O)c1	eIF4H FP inh 92 (no result: PABP1 MLLE inh)
CSCCC(NC(N)=O)C(=O)Nc1cccc(C#N)c1 (stereo not drawn)	eIF4H FP inh 53
Cn1c(N)c(C(=O)COC(=O)c2cc(-c3ccco3)nc3ccccc23)c(=O)n(C)c1=O	eIF4H FP inh inconclusive, PABP polyA inh active (no result: HCV core dimer)
CCCc1cc(=O)oc2cc(C)cc(OC(C)C(=O)NCc3ccccn3)c12 (stereo not drawn)	none (no result: eIF4E-4G inh, eIF4H FP inh, UBC9 SUMO inh, PABP polyA inh)
CN(CCC(=O)c1ccccc1)CCC(=O)c1ccccc1	PABP1 MLLE inh 44 (no result: HCV core dimer, eIF4E-4G inh)
Cc1ccc(C23CC4CC(CC(CN)(C4)C2)C3)cc1	eIF4E-4G inh 86 (no result: HCV core dimer)
CCOc1ccccc1N1Cc2cc(C)c(C)cc2C1	HCV core dimer 67
O=C1NC2(CCCCC2)C(=O)N1c1cccc(Cl)c1	none (no result: eIF4E-4G inh)
O=C1C=C(c2cc(F)ccc2F)C[C@@H](c2ccc(F)cc2)C1	none (no result: HCV core dimer, eIF4E-4G inh, eIF4H FP inh, UBC9 SUMO inh, PABP polyA inh)
CCNC(=O)NC(=O)CSc1cccc(C(F)(F)F)c1	none
N#CCCC(CCC#N)C1=NCCc2ccccc21	none
O=C1C(=C2CCCCC2)SC(=S)N1Cc1ccco1	none
COC(=O)/C=c1/s/c(=C(/C#N)C(=O)NCc2ccccc2)n(-c2ccccc2)c1=O	eIF4H FP inh 111, PABP polyA inh active
Clc1ccc(-c2nnc3sc(-c4ccc(Br)o4)nn23)cc1	none
Cc1ccc(NCc2nnc(SCC(=O)N3c4ccccc4Sc4ccccc43)o2)c(C)c1	none
COc1ccc(-c2nc(-c3ccccn3)ncc2S(C)(=O)=O)cc1	none
CCCCNC(=O)COC(=O)c1c2c(nc3ccccc13)CCC2	eIF4H FP inh 68, PABP polyA inh active (no result: eIF4E-4G inh)
Cn1c(=O)oc2cc(S(=O)(=O)N3CCOCC3)ccc21	none
COc1ccc(NC(=S)N2CCC3CC2c2c(Cl)cccc23)c(OC)c1 (stereo not drawn)	none (no result: HCV core dimer, eIF4E-4G inh, eIF4H FP inh, UBC9 SUMO inh, PABP polyA inh)
O=C(CNS(=O)(=O)c1ccc(Br)cc1)OCc1cc(=O)n2cc(Br)ccc2n1	none (no result: PABP1 MLLE inh)
Cc1ccc(C)c(SCC(=O)Nc2cccc(S(=O)(=O)NC3=NCCCCC3)c2)c1	none
COc1ccccc1-c1nc(-c2ccc(Br)cc2)no1	none
CCN1CCc2c(C#N)c(N3CCOCC3)nc(NCc3ccccc3)c2C1	none (no result: HCV core dimer, eIF4E-4G inh)
Cc1ccc(-c2cc(-c3ccccc3O)nc(N/N=C/c3cccnc3)n2)cc1	UBC9 SUMO inh 53
CC(c1ccccc1)N1CCN(C(=O)CCl)CC1 (stereo not drawn)	none
Cc1nonc1OCCNCc1c(C(=O)N2CCCCCCC2)nc2ccc(Cl)cn12	none
O=S(=O)([N-]c1nc2ccccc2nc1-[n+]1ccccc1)c1ccc(Cl)cc1	none
CCOc1ccccc1N1Cc2ccccc2C1	HCV core dimer 54
Cn1c(=O)oc2cc(S(=O)(=O)CCC(=O)Nc3ccccc3)ccc21	none (no result: eIF4E-4G inh)
CN(C)c1cc(Nc2ccc(O)cc2)c([N+](=O)[O-])c2nonc12	none
CC1CC(C)CN(C(=O)CCc2ccccc2)C1 (stereo not drawn)	eIF4H FP inh active
O=C1NC(c2ccc3c(c2)OCO3)Oc2ccccc21 (stereo not drawn)	eIF4E-4G inh 37[fluorescence artefact?]
Cc1ccc(NC(=O)CN2C(=O)S/C(=C/c3ccncc3)C2=O)cc1	PABP1 MLLE inh 47.9 (no result: eIF4E-4G inh)
COc1cc(NC(=O)C2CCCN2S(=O)(=O)c2ccc3c(c2)CC(C)N3C(C)=O)cc(OC)c1 (stereo not drawn)	none (no result: eIF4E-4G inh)
COC(=O)c1sc2nc(CSc3ccc(Br)cc3)[nH]c(=O)c2c1C	eIF4H FP inh 51, PABP polyA inh active
Cn1c(CCC(=O)O)nc2cc(S(=O)(=O)N3CCCCC3)ccc21	PABP1 MLLE inh 39 (no result: HCV core dimer, eIF4E-4G inh, eIF4H FP inh, UBC9 SUMO inh, PABP polyA inh)
COc1ccc(S(=O)(=O)N(C)C[C@H]2Oc3ccc(NC(=O)Nc4ccc5c(c4)OCO5)cc3C(=O)N([C@H](C)CO)C[C@@H]2C)cc1	none (no result: HCV core dimer, eIF4E-4G inh, eIF4H FP inh, UBC9 SUMO inh, PABP polyA inh)
O=C(c1ccccc1F)N1CCN=C1SCc1cccnc1	none
O=C1N=c2ccccc2=C1c1sc(Nc2cccc(O)c2)nc1O	eIF4H FP inh 59, PABP polyA inh active (no result: eIF4E-4G inh)
COc1ccc(S(=O)(=O)Nc2ccc3c(c2)C(=O)N([C@@H](C)CO)C[C@@H](C)[C@H](CN(C)S(=O)(=O)c2ccc(F)cc2)OCCCC[C@H](C)O3)cc1	none (no result: HCV core dimer, eIF4E-4G inh, eIF4H FP inh, UBC9 SUMO inh, PABP polyA inh)
